Measurements: ChEMBL document CHEMBL4346670, “Discovery of Novel Janus Kinase (JAK) and Histone Deacetylase (HDAC) Dual Inhibitors for the Treatment of Hematological Malignancies” (J Med Chem, 2019)
pIC50: −log10 of the molar value.

Experiments:
Histone deacetylase = experiment: Inhibition of HDAC in human HeLa nuclear extract using Boc-Lys(acetyl)-AMC as substrate preincubated for 5 mins followed by substrate addition and measured after 30 mins by fluorescence assay; assay type: cell-based
Histone deacetylase 2 = Histone deacetylase 2 (Homo sapiens, UniProt Q92769); experiment: Inhibition of HDAC2 (unknown origin) using Boc-Lys(acetyl)-AMC as substrate preincubated for 5 mins followed by substrate addition and measured after 30 mins by fluorescence assay
[1] = molecular target: Tyrosine-protein kinase JAK2 (Homo sapiens, UniProt O60674); experiment: Inhibition of recombinant human JAK2 using Ulight-CAGAGAIETDKEYYTVKD as substrate measured after 60 mins by LANCE assay
[2] = molecular target: T1, Protein deacetylase HDAC6 (Homo sapiens, UniProt Q9UBN7); experiment: Inhibition of HDAC6 (unknown origin) using Boc-Lys(acetyl)-AMC as substrate preincubated for 5 mins followed by substrate addition and measured after 30 mins by fluorescence assay
T1 sequence (Q9UBN7 whole entry): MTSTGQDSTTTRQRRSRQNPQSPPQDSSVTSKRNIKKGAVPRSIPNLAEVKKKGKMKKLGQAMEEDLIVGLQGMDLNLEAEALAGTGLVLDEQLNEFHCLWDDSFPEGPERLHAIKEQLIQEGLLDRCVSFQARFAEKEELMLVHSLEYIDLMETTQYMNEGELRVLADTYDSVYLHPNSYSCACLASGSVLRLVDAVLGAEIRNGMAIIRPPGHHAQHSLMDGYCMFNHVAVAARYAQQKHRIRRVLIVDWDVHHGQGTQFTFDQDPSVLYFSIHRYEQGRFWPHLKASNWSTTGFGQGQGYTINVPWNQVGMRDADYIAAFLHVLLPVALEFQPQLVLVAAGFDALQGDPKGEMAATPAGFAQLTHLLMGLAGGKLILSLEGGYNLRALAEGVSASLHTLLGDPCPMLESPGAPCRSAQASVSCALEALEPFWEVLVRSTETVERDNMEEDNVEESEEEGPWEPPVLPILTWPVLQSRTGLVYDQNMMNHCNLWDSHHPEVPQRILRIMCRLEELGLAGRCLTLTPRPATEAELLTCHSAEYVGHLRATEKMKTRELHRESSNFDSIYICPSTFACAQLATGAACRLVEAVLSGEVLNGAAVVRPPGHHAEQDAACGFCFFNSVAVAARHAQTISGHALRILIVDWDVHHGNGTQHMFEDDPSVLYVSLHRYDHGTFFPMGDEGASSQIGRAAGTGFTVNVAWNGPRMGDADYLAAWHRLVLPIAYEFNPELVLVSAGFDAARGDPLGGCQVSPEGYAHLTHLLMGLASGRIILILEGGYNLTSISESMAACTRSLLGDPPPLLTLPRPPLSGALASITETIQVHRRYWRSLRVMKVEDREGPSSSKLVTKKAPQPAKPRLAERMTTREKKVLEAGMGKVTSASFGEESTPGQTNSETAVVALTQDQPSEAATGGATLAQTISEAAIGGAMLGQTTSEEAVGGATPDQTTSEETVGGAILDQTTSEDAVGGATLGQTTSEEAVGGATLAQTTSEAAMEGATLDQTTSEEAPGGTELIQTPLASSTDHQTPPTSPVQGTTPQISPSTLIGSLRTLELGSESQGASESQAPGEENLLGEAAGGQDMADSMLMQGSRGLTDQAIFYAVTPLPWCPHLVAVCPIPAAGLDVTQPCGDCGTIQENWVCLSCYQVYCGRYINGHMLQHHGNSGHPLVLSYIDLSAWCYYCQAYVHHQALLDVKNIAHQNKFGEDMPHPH

Histone deacetylase 8 = molecular target: T2, Histone deacetylase 8 (Homo sapiens, UniProt Q9BY41); experiment: Inhibition of HDAC8 (unknown origin) using Boc-Lys(trifluoroacetyl)-AMC as substrate preincubated for 5 mins followed by substrate addition and measured after 30 mins by fluorescence assay
T2 sequence (Q9BY41 whole entry): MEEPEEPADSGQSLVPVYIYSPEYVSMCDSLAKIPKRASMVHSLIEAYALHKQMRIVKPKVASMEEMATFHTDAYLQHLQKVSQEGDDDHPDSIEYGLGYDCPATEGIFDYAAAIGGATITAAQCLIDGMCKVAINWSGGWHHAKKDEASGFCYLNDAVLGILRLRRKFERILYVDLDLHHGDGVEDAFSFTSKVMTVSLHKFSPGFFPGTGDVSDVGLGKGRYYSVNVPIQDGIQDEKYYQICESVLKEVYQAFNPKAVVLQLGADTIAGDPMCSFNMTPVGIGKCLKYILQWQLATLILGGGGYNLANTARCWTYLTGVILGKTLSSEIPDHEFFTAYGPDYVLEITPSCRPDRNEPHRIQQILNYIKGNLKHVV

MOLT-4 = experiment: Antiproliferative activity against human MOLT4 cells assessed as reduction in cell viability after 48 hrs by MTT assay; assay type: functional, cell-based; conditions: MOLT-4, 48 h
Method in brief: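 Cells kept in RPMI1640 with 10% FBS at 37 °C, 5% CO2. Seeded and grown for 12 h, then exposed to a range of compound concentrations for 48 h. 0.5% MTT added for 4 h, formazan dissolved in DMSO, absorbance read at 570 nm.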

Jurkat = experiment: Antiproliferative activity against human Jurkat cells assessed as reduction in cell viability after 48 hrs by MTT assay; assay type: functional, cell-based
K562 = experiment: Antiproliferative activity against human K562 cells assessed as reduction in cell viability after 48 hrs by MTT assay; assay type: functional, cell-based; conditions: K562, 48 h
HEL = experiment: Antiproliferative activity against HEL cells harboring JAK2 V617F mutant assessed as reduction in cell viability after 48 hrs by MTT assay; assay type: functional, cell-based; conditions: Homo sapiens
[3] = molecular target: Non-receptor tyrosine-protein kinase TYK2 (Homo sapiens, UniProt P29597); experiment: Inhibition of recombinant human TYK2 using Ulight-CAGAGAIETDKEYYTVKD as substrate measured after 60 mins by LANCE assay
Method in brief: (§1)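 Human recombinant JAK enzyme assays run by a contract lab. IC50 was taken from a non-linear curve fit, with all parameters allowed to float. Assays were run in replicate (n>2) and reported as mean ± SD.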

[4] = molecular target: T3, Tyrosine-protein kinase JAK3 (Homo sapiens, UniProt P52333); experiment: Inhibition of recombinant human JAK3 using Ulight-CAGAGAIETDKEYYTVKD as substrate measured after 60 mins by LANCE assay
T3 sequence (P52333 whole entry): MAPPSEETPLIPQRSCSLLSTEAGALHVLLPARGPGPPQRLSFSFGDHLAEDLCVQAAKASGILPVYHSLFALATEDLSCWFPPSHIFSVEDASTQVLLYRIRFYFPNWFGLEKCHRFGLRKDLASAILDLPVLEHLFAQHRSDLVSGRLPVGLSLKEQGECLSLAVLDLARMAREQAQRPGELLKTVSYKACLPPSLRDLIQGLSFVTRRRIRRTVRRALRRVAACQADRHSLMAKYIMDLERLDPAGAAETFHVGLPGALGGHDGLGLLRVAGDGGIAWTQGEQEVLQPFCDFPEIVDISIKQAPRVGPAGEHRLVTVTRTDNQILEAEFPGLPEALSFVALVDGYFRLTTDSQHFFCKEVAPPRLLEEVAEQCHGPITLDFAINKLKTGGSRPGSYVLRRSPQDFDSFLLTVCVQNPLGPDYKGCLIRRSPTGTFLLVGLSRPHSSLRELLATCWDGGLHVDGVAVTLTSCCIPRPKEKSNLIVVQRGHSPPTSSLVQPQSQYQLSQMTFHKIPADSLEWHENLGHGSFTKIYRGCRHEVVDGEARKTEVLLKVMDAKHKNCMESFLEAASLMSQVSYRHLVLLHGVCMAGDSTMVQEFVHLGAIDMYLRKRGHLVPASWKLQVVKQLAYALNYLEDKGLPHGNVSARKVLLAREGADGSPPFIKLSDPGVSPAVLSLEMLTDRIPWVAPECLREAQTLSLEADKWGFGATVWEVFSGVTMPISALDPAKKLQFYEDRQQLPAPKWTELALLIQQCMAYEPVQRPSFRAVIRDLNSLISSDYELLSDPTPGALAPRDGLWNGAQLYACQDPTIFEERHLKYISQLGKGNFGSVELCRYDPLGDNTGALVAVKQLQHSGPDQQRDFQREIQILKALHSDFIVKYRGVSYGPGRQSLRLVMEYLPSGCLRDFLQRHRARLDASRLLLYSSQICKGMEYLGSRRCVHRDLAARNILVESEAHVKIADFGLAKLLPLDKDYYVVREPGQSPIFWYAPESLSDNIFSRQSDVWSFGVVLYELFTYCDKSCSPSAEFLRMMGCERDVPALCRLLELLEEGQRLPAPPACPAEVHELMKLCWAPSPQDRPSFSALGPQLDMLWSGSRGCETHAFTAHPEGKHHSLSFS

[5] = molecular target: Tyrosine-protein kinase JAK1 (Homo sapiens, UniProt P23458); experiment: Inhibition of recombinant human JAK1 using Ulight-CAGAGAIETDKEYYTVKD as substrate measured after 60 mins by LANCE assay; method in brief: as §1
[6] = molecular target: Histone deacetylase (Homo sapiens) (UniProt Q13547+O15379+Q9UBN7+Q92769+Q9UQL6+Q8WUI4+Q9BY41+Q96DB2+P56524+Q9UKV0+Q969S8); experiment: Potency index, ratio of SAHA IC50 to test compound IC50 for inhibition of HDAC in human HeLa cell nuclear extract; assay type: cell-based
Method in brief: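 HeLa cell nuclear extract was incubated with serial concentrations of compound for 5 min at 37 °C. Boc-Lys(acetyl)-AMC substrate was added for 30 min at 37 °C, then developer containing trypsin and TSA for 20 min. Fluorescence was read at ex 390/em 460 nm against control wells.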

Sequence of Tyrosine-protein kinase JAK2 (O60674 whole entry): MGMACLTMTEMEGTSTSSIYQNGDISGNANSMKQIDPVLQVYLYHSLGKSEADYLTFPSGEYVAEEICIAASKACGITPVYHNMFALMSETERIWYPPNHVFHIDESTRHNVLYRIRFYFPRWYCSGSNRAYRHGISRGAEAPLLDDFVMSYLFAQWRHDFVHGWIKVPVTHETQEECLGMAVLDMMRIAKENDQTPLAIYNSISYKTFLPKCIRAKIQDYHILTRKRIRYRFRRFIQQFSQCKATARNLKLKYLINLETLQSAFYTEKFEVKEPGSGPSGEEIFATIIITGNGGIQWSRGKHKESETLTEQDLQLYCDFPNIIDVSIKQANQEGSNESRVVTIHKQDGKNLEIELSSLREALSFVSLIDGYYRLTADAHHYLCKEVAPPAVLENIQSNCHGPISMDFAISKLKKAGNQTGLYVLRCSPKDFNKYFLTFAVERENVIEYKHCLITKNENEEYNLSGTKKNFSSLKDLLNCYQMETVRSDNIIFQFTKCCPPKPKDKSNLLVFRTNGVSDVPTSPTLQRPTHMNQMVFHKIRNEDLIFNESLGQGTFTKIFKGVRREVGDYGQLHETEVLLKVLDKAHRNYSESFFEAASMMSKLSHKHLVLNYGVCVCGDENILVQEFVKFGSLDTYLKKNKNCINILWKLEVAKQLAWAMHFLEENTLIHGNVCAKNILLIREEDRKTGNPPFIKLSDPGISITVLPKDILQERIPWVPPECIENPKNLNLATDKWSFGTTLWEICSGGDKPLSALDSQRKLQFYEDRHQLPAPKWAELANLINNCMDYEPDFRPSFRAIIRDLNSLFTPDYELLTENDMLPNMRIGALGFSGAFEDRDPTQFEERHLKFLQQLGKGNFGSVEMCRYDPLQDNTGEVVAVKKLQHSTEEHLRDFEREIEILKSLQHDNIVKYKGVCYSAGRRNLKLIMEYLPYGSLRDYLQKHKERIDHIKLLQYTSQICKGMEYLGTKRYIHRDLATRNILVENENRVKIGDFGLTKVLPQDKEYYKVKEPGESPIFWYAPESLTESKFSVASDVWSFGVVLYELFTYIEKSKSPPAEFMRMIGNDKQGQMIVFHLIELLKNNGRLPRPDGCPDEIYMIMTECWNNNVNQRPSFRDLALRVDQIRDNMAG
Sequence of Histone deacetylase 2 (Q92769 whole entry): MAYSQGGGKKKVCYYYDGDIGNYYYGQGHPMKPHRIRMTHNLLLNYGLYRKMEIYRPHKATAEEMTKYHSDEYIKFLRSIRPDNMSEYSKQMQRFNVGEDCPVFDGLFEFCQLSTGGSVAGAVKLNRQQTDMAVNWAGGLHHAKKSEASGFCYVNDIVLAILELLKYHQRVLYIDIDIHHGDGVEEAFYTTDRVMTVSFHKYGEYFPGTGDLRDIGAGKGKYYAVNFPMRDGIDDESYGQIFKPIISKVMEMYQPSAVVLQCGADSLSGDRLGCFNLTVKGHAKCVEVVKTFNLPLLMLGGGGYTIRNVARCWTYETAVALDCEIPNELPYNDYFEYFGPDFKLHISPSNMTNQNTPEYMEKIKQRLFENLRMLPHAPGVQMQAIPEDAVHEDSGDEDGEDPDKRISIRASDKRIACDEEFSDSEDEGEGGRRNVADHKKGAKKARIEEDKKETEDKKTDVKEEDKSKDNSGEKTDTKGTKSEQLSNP
Sequence of Non-receptor tyrosine-protein kinase TYK2 (P29597 whole entry): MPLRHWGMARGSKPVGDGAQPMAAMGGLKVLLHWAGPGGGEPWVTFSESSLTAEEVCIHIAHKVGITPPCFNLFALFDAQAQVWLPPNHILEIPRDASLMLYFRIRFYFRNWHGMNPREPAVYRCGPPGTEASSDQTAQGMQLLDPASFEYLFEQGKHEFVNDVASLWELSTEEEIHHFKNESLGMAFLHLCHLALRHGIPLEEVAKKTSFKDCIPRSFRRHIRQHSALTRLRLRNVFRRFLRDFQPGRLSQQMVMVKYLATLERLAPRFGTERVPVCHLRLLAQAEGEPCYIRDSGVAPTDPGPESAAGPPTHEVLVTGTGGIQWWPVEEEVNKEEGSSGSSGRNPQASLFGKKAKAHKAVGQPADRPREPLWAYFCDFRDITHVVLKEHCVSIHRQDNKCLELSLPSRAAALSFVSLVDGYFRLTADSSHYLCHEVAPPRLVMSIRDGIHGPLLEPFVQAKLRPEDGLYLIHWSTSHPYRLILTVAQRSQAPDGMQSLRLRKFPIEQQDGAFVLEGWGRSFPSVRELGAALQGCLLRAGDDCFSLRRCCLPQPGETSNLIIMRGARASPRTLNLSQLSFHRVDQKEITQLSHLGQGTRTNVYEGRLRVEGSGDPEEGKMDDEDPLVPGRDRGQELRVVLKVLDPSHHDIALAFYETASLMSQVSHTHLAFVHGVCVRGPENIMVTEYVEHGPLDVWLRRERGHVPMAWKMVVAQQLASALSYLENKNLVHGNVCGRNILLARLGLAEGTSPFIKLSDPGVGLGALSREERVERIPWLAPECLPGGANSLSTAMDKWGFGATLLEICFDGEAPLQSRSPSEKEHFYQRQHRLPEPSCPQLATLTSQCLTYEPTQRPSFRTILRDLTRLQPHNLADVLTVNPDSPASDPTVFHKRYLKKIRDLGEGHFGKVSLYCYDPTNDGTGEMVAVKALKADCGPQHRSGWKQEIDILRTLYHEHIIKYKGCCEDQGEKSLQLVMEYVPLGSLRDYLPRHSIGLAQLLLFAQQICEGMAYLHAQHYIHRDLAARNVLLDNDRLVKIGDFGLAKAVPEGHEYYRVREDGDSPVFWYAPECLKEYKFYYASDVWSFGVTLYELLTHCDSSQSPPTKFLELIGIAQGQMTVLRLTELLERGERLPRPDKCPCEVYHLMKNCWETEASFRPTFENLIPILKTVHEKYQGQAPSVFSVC
Sequence of Tyrosine-protein kinase JAK1 (P23458 whole entry): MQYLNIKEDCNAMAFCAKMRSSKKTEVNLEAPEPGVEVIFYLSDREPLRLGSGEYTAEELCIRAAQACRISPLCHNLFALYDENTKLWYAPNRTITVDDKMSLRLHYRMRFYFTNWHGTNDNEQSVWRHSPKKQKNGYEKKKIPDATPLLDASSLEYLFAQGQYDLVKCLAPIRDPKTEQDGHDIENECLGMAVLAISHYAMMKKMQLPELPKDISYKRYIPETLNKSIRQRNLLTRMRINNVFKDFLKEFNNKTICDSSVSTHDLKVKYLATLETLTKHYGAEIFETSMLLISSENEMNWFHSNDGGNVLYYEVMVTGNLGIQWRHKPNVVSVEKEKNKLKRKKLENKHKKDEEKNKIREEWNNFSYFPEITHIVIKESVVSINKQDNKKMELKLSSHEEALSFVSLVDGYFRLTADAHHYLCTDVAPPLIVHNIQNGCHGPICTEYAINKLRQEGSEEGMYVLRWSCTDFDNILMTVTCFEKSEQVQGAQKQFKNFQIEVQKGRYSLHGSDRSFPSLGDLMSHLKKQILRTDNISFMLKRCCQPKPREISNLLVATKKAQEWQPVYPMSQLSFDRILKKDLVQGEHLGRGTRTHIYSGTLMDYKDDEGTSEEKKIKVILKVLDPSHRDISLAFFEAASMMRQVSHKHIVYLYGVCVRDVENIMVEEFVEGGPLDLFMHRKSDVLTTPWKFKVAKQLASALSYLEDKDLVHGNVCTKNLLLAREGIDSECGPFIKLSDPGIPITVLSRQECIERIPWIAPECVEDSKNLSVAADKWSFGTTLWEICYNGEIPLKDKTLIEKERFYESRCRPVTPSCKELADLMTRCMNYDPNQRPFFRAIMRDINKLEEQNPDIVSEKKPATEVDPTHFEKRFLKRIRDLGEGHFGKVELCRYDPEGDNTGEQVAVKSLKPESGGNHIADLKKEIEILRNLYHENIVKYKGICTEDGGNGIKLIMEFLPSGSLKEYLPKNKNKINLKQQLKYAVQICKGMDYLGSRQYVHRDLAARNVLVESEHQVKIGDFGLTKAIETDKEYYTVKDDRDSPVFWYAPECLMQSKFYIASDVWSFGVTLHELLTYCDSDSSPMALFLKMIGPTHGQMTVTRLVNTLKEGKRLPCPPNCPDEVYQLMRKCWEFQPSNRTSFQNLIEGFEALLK

IC50 (Histone deacetylase) [nM] | pIC50 (Histone deacetylase 2) | pIC50 [1] | pIC50 [2] | pIC50 (Histone deacetylase 8) | pIC50 (MOLT-4) | pIC50 (Jurkat) | pIC50 (K562) | pIC50 [3] | pIC50 [4] | pIC50 [5] | Ratio IC50 [6] | Compound | pIC50 (HEL)
13 | – | – | – | – | 6.82 | 7.30 | 6.42 | 7.92 | 8.70 | 7.85 | – | O=C(CCCCCCn1cc(Nc2ncc(Cl)c(NC3CC3)n2)cn1)NO | 7.10
26 | – | 7.52 | – | – | – | – | – | – | – | – | – | CCCNc1nc(Nc2cnn(CCCCCCC(=O)NO)c2)ncc1Cl | –
10 | – | 7.34 | – | – | 6.29 | 6.60 | 6.07 | – | – | – | – | O=C(CCCCCCn1cc(Nc2ncc(Cl)c(Nc3ccccc3Cl)n2)cn1)NO | 6.47
19 | – | 7.92 | – | – | 6.80 | 7.05 | 6.38 | – | – | – | – | O=C(CCCCCCn1cc(Nc2ncc(Cl)c(Nc3ccccc3)n2)cn1)NO | 6.74
37 | – | 7.70 | – | – | 6.49 | 6.77 | 6.04 | – | – | – | – | O=C(CCCCCCn1cc(Nc2ncc(Cl)c(N3CCOCC3)n2)cn1)NO | 6.33
104 | – | 7.44 | – | – | – | – | – | – | – | – | – | CNc1nc(Nc2cnn(CCCCCC(=O)NO)c2)ncc1Cl | –
40 | – | 7.30 | – | – | – | – | – | 7.22 | 8.43 | 7.52 | – | O=C(CCCCCCn1cc(Nc2ncc(Cl)c(N3CCCCC3)n2)cn1)NO | –

The next lines start with the molecule.

Compound | IC50 (Histone deacetylase) [nM] | pIC50 (Histone deacetylase 2) | pIC50 [1] | pIC50 [2] | pIC50 (Histone deacetylase 8) | pIC50 (MOLT-4) | pIC50 (Jurkat) | pIC50 (K562) | pIC50 [3] | pIC50 [4] | pIC50 [5] | Ratio IC50 [6] | pIC50 (HEL)
O=C(CCCCCCCn1cc(Nc2ncc(Cl)c(Nc3ccc(F)cc3)n2)cn1)NO | 38 | 6.37 | 7.21 | 6.52 | 5.77 | – | – | – | – | – | – | – | –
O=C(CCCCCn1cc(Nc2ncc(Cl)c(Nc3ccccc3Cl)n2)cn1)NO | 18 | – | 7.74 | – | – | 6.20 | 6.51 | 5.74 | – | – | – | – | 6.37
O=C(CCCCCCn1cc(Nc2ncc(F)c(Nc3ccc(F)cc3)n2)cn1)NO | 3 | – | < 7.00 | – | – | – | – | – | – | – | – | > 50 | –
O=C(CCCCCn1cc(Nc2ncc(Cl)c(Nc3cccc(Cl)c3)n2)cn1)NO | 4 | – | 8.15 | – | – | 7.10 | 7.30 | 6.24 | – | – | – | – | 7.10
O=C(CCCCCCn1cc(Nc2nccc(Nc3ccc(F)cc3)n2)cn1)NO | 18 | – | < 7.00 | – | – | – | – | – | – | – | – | – | –
O=C(NO)c1ccc(Cn2cc(Nc3ncc(Cl)c(Nc4ccc(F)cc4)n3)cn2)cc1 | 62 | 6.14 | 7.68 | 7.89 | 6.92 | – | – | – | – | – | – | – | –
O=C(/C=C/c1ccc(Cn2cc(Nc3ncc(Cl)c(Nc4ccc(F)cc4)n3)cn2)cc1)NO | 144 | 6.00 | 7.37 | 7.20 | 4.85 | 6.48 | 6.82 | 5.99 | – | – | – | – | 6.22
CNc1nc(Nc2cnn(CCCCCCC(=O)NO)c2)ncc1C(F)(F)F | 37 | – | 7.07 | – | – | – | – | – | – | – | – | – | –
O=C(CCCCn1cc(Nc2ncc(Cl)c(Nc3ccc(F)cc3)n2)cn1)NO | 569 | 5.85 | 7.34 | 6.51 | 5.29 | – | – | – | – | – | – | – | –
O=C(CCCCCn1cc(Nc2ncc(Cl)c(Nc3ccc(F)cc3)n2)cn1)NO | 26 | – | 8.30 | – | – | 6.92 | 7.22 | 6.38 | – | – | – | – | 6.82
O=C(CCCCCCn1cc(Nc2ncc(C(F)(F)F)c(Nc3ccc(F)cc3)n2)cn1)NO | 41 | – | < 7.00 | – | – | 6.62 | – | 6.32 | – | – | – | – | 6.38
O=C(CCn1cc(Nc2ncc(Cl)c(Nc3ccc(F)cc3)n2)cn1)NO | > 10000 | – | 7.66 | – | – | – | – | – | – | – | – | – | –
O=C(CCCn1cc(Nc2ncc(Cl)c(Nc3ccc(F)cc3)n2)cn1)NO | > 10000 | – | 8.00 | – | – | – | – | – | – | – | – | – | –
